Data on 9 compounds can be found in ChEMBL document CHEMBL1123268 (J Med Chem, 1986).

In data set [1] the test system is P388. Description: Antineoplastic activity against P388 leukemia in CD2F1 male mice and the percent increase in life span was measured on day 30. Type of data set: functional, Mus musculus. In short, it runs like this:
(§1)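 P388 leukemia: CD2F1 male mice (18-20 g, six per group) received 10^6 cells ip on day 0. Drug injected ip daily on days 1-9. Survival followed 30 days, with some groups to 60 days. Activity read as treated/control mean survival time (T/C), with %ILS calculated as [(T - C)/C] × 100. NCI protocol.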

Data set [2] concerns P388. Description: Compound was tested for its antineoplastic activities against P388 leukemia in CD2F1 male mice. It is filed as functional, Mus musculus. The essentials: as §1
Data set [3] relates to P388. The data set can be described thus: Number of cures from P388 leukemia in CD2F1 male mice as tumor-free survivors after day 60. It is filed as functional, Mus musculus. To be noted: for Cures (survivors/total): Mus musculus. The essentials:
(§2)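 Cures in P388-bearing CD2F1 male mice: 10^6 tumor cells ip on day 0, then ip treatment daily on days 1-9 in groups of six. Animals were observed up to 60 days, and tumor-free survivors were counted as cures.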

Data set [4] concerns P388. The data set can be described thus: Antineoplastic activities against P388 leukemia in CD2F1 male mice. Details: unit not given here. It is filed as functional, Mus musculus. The essentials:
as §1

Data set [5] deals with P388. The data set can be described thus: Antineoplastic activity against P388 leukemia in CD2F1 male mice and the average percentage weight change on day 5 was measured. It is filed as functional, Mus musculus. In short, it runs like this:
(§3)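 Toxicity readout in the P388 model: CD2F1 male mice given 10^6 cells ip on day 0, then daily ip dosing for 9 days from day 1. Average percentage body-weight change on day 5 was taken as the measure of drug toxicity.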

A short description of data set [6]: Therapeutic ratio as optimum dose/dose ILS40. The settings on record: read-out: Therapeutic ratio. The essentials:
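Therapeutic ratio derived from the P388/L1210 survival data (CD2F1 male mice, ip daily dosing days 1-9). Optimum dose is the daily dose giving maximum increase in life span. ILS40 dose is the daily dose giving a 40% increase in life span over controls.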

The subject of data set [7] is L1210. It is filed as functional, Mus musculus.
Data set [8] deals with L1210. The data set can be described thus: Compound was tested for anticancer activity against L1210 leukemia in CD2F1 male mice at dose of 25 mg/kg per day; 8.6/7. Type of data set: functional, Mus musculus.
The subject of data set [9] is L1210. Description: Compound was tested for anticancer activity against L1210 leukemia in CD2F1 male mice at dose of 50 mg/kg per day; 12.6/7. Type of data set: functional, Mus musculus.
Data set [10] relates to L1210. It is filed as functional, Mus musculus. This is another data set of the same source.
The test system of data set [11] is L1210. Description: Compound was tested for anticancer activities against L1210 leukemia in CD2F1 male mice at dose of 25 mg/kg per day; 0/6. Type of data set: functional, Mus musculus.
In data set [12] the test system is L1210. The data set can be described thus: Compound was tested for anticancer activities against L1210 leukemia in CD2F1 male mice at dose of 50 mg/kg per day; 0/6. Type of data set: functional, Mus musculus.
Data set [13] deals with L1210. The data set can be described thus: animal or person. It is filed as functional. To be noted: Mus musculus.
Data set [14] relates to L1210. The data set can be described thus: Compound was tested for anticancer activities against L1210 leukemia in CD2F1 male mice at dose of 25 mg/kg per day. It is filed as functional. The settings on record: Mus musculus.
Data set [15] has as its system L1210. The data set can be described thus: Anticancer activities against L1210 leukemia in CD2F1 male mice at dose of 50 mg/kg per day. To be noted: Mus musculus. Type of data set: functional.
Data set [16] concerns L1210. Type of data set: functional, Mus musculus. The settings on record: at 100 mg/kg/day.
In data set [17] the test system is L1210. Description: Compound was tested for anticancer activity against L1210 leukemia in CD2F1 male mice at dose of 25 mg/kg per day. It is filed as functional, Mus musculus.
Data set [18] relates to L1210. The data set can be described thus: Compound was tested for anticancer activity against L1210 leukemia in CD2F1 male mice at dose of 50 mg/kg per day. It is filed as functional, Mus musculus.
The test system of data set [19] is P388. The data set can be described thus: Compound was tested for its antineoplastic activity against P388 leukemia in CD2F1 male mice and the percent increase in life span was measured on day 30. It is filed as functional, Mus musculus. The essentials:
as §1

Data set [20] deals with P388. The data set can be described thus: Compound was tested for its antineoplastic activity against P388 leukemia in CD2F1 male mice. Type of data set: functional, Mus musculus. The essentials: as §1
The test system of data set [21] is P388. The data set can be described thus: Compound was tested for its antineoplastic activity against P388 leukemia in CD2F1 male mice and the average percentage weight change on day 5 was measured. Type of data set: functional, Mus musculus. The essentials:
as §3

The test system of data set [22] is P388. Description: Compound was tested for number of cures from P388 leukemia in CD2F1 male mice as tumor-free survivors after day 60; 6/6. Type of data set: functional, Mus musculus. In short, it runs like this: as §2
Data set [23] deals with L1210. To be noted: Mus musculus.
The test system of data set [24] is L1210. To be noted: Mus musculus, at 100 mg/kg/day.
Data set [25] deals with L1210. To be noted: Mus musculus. The source holds these as a separate data set.
In data set [26] the test system is L1210. The settings on record: Mus musculus, at 100 mg/kg/day. The source holds these as a separate data set.
In data set [27] the test system is L1210. Description: Compound was tested for anticancer activities against L1210 leukemia in CD2F1 male mice at dose of 50 mg/kg per day. It is filed as functional, Mus musculus.
For data set [28], the system named is L1210. The data set can be described thus: Compound was tested for anticancer activities against L1210 leukemia in CD2F1 male mice at dose of 50 mg/kg per day; 12.0/7. Type of data set: functional, Mus musculus.
In data set [29] the test system is P388. Description: Compound was tested for number of cures from P388 leukemia in CD2F1 male mice as tumor-free survivors after day 60; 3/6. Type of data set: functional, Mus musculus. In short, it runs like this:
as §2

Data set [30] relates to L1210. The settings on record: Mus musculus. This is another data set of the same source.
The test system of data set [31] is L1210. Description: Compound was tested for anticancer activities against L1210 leukemia in CD2F1 male mice at dose of 6.5 mg/kg per day; 0/6. It is filed as functional, Mus musculus.
Data set [32] relates to L1210. Description: (§4) Compound was tested for anticancer activities against L1210 leukemia in CD2F1 male mice at dose of 6.5 mg/kg per day. Type of data set: functional, Mus musculus.
Data set [33] deals with L1210. The description is as §4. It is filed as functional. The settings on record: Mus musculus.

In data set [1], `O=P(N1CC1)(N1CC1)N1CC1` [TEPA] showed an increase in lifespan (ILS) of 135%. The compound also returned an ILS40 in [2] of 2.75 mg/kg/day. In data set [3], this compound gave a Cures of 0 survivors/total. The compound also showed an Optimal dose in [4] of 6. For the same compound, the “Weight change on day 5” value in data set [5] is reported as -4%. Also, the selectivity ratio in data set [6] was found to be 2.2.

Take `CC1(C)CC(NC(=O)NP(=O)(N2CC2)N2CC2)CC(C)(C)N1[O]`: the T/C survival days in data set [7] came to 14; in data set [8], 8.6; in data set [9] it was 12.6. Besides, the “Survivors at day 30” value in data set [10], in data set [11] and in data set [12] was 0 each time. The ILS at 100 mg/kg/day in data set [13] was found to be 115%. In addition, the increase in lifespan (ILS) at 25 mg/kg/day in data set [14] was determined as 23%. Also, the ILS at 50 mg/kg/day in [15] is 81%. The T/C in [16] was found to be 215%; in [17], 123%; in data set [18], 181%. Besides, the ILS in data set [1] was determined as 170%. This compound registered an ILS max in data set [19] of 439%. Besides, in data set [20], the ILS40 is 3.4 mg/kg/day. The compound further displayed an Optimal dose in [20] of 90. Also, the “Weight change on day 5” value in data set [21] was -2.4%. In data set [22], this compound registered a Cures of 6 survivors/total. Further, in [6], the selectivity ratio came out at 26.5.

With `CC1(C)CC(NC(=O)NP(=O)(N2CC2(C)C)N2CC2(C)C)C(C)(C)N1[O]` (stereo not given), the results for the ILS in [1] (Mus musculus) and in data set [24] were 56% and 48%, respectively. The compound further gave a Cures (survivors/total) in data set [3] of 0. Also, in [4] (Mus musculus), the Optimal dose turned out to be 90. Moreover, in [5] (Mus musculus), the Weight change on day 5 is 6.2%. In [23], the Survivors at day 30 was determined as 0. Further, the T/C survival days in data set [25] was determined as 10.4. The compound further yielded a T/C in data set [26] of 148%.

`CC1(C)CC(NC(=O)NP(=O)(N2CC2)N2CC2)C(C)(C)N1[O]` (stereo not given): the “Survivors at day 30” value in [12] was found to be 0. This compound also yielded a T/C in data set [27] of 172%. In data set [15], the increase in life span (ILS) at 50 mg/kg/day turned out to be 72%. This compound came in with a T/C survival days in data set [28] of 12. In data set [1], this compound registered an ILS of 178%. Moreover, the ILS max in data set [19] is reported as 387%. Besides, the ILS40 in [2] worked out at 4 mg/kg/day. In addition, the Cures in data set [29] is 3 survivors/total. The compound further yielded an Optimal dose in data set [4] of 90. For the same compound, the selectivity ratio in data set [6] came out at 22.5.

Consider `CC1(C)CC(OP(=S)(N2CC2)N2CC2)CC(C)(C)N1[O]`, for which the ILS in [1] was determined as 103%. Moreover, the Optimal dose in data set [4] was found to be 12. Also, the selectivity ratio in data set [6] was found to be 5.15.

Turning to `CC1(C)CC(NC(=O)NP(=O)(N2CC2(C)C)N2CC2(C)C)CC(C)(C)N1[O]` (stereo not given), the ILS was 62% in data set [1] (Mus musculus) and 64% in data set [24]. The Weight change on day 5 in data set [21] (Mus musculus) came to 7.3%. Also, the Cures (survivors/total) in data set [3] came out at 0. In data set [4] (Mus musculus), this compound displayed an Optimal dose of 90. The compound also displayed a Survivors at day 30 in data set [23] of 0. In [30], this compound returned a T/C survival days of 11.5. Besides, in data set [26], the T/C was found to be 164%.

`O=c1[nH]cc(F)c(=O)[nH]1` [FLUOROURACIL]: the increase in lifespan (ILS) in [1] came to 79%. In data set [3], this compound displayed a Cures of 0 survivors/total. The compound also showed an Optimal dose in [4] of 200. Further, in data set [5], the “Weight change on day 5” value was -4%.

For the compound `CC1(C)CC(NP(=S)(N2CC2)N2CC2)CC(C)(C)N1[O]`, in data set [1], the ILS is 96%. The Optimal dose in [4] came to 25. In addition, the selectivity ratio in [6] came out at 2.73.

Take `S=P(N1CC1)(N1CC1)N1CC1` [THIOTEPA]: the “Survivors at day 30” value in [31] came to 0. This compound yielded a T/C in [32] of 155%. For the same compound, in data set [33], the ILS at 6.5 mg/kg/day is 55%. Further, the ILS in data set [1] stood at 141%. The compound also returned an ILS40 in data set [2] of 2.18 mg/kg/day. For the same compound, in [3], the Cures amounted to 0 survivors/total. The Optimal dose in data set [4] came to 6. For the same compound, the “Weight change on day 5” value in [5] is given as -2.1%. In addition, the selectivity ratio in data set [6] was 2.75.
